# Measured values as given in ChEMBL document CHEMBL1154683, “Bis(dialkylaminethiocarbonyl)disulfides as potent and selective monoglyceride lipase inhibitors” (J Med Chem, 2009).
# Numbering of substitutions follows the chain as printed. Activity calls are given as the source filed them. The calls are words filed in the database; no cut-off is given here.
# How the values were obtained:
# Monoglyceride lipase [1] = target: T1, Monoglyceride lipase (Homo sapiens, UniProt Q99685); assay: Inhibition of human MGL activity using [3H]2-oleoylglycerol substrate by liquid scintillation counting
# T1 sequence (Q99685 whole entry): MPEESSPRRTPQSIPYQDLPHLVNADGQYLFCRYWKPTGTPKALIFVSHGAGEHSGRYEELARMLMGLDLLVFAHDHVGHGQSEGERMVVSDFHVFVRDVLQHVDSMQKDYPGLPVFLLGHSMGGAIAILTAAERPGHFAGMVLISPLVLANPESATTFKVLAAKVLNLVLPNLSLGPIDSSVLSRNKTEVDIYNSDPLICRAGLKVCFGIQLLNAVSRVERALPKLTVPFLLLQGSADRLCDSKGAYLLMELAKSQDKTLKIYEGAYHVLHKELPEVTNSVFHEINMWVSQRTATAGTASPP
# Outline: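 Recombinant human MGL was used, and inhibition was expressed as pIC50.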
# [2] = test system: T2, Monoglyceride lipase (Homo sapiens), Q99685 [C208A,C242A]; assay: Inhibition of human MGL C208A/C242A double mutant using [3H]2-oleoylglycerol substrate
# T2 sequence (whole entry): T1 sequence (Q99685 whole entry) with C208A, C242A
# [3] = target: T3, Monoglyceride lipase (Homo sapiens) (UniProt Q99685); assay: Inhibition of human MGL activity using [3H]2-oleoylglycerol substrate assessed as reversible enzyme activity in presence of 1,4-dithio-DL-threitol
# T3 sequence (whole entry): T1 sequence (Q99685 whole entry)
# Outline: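 Recombinant human MGL incubated with inhibitor to allow disulfide bond formation. DTT (10^-2 M) was then added before substrate addition and the MGL activity read.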
# [4] = target: T3, Monoglyceride lipase (Homo sapiens); assay: Inhibition of human MGL activity using [3H]2-oleoylglycerol substrate at 100 nM measured upto 1 hr by high dilution reversibility assay
# Outline: (§1)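 Recombinant human MGL preincubated with inhibitor at 30, 10 or 3 μM, then diluted 300-fold before substrate addition, giving 100, 33.3 and 10 nM during the activity read. Activity was followed up to 1 h postdilution and compared with a DMSO-preincubated control.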
# [5] = target: T3, Monoglyceride lipase (Homo sapiens); assay: Inhibition of human MGL activity using [3H]2-oleoylglycerol substrate at 33.3 nM measured upto 1 hr by high dilution reversibility assay; outline: as §1
# [6] = target: T4, Fatty-acid amide hydrolase 1 (Homo sapiens, UniProt O00519); assay: Inhibition of human recombinant FAAH-maltose binding protein
# T4 sequence (O00519 whole entry): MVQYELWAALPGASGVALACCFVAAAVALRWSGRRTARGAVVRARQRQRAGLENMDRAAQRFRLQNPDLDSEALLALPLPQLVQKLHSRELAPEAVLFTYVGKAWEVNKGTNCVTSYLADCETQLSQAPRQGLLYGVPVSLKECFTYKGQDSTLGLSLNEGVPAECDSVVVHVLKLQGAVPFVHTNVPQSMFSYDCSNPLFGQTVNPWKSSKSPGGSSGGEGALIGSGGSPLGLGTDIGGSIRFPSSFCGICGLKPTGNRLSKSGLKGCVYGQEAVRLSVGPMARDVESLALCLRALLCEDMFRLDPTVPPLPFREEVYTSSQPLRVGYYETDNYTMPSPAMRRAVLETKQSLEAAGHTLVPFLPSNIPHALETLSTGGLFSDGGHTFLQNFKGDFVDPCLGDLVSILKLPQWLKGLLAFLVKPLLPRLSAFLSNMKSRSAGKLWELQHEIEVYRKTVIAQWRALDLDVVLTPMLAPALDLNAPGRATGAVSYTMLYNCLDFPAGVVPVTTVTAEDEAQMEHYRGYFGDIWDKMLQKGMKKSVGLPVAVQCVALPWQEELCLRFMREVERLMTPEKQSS
# [7] = target: T3, Monoglyceride lipase (Homo sapiens); assay: Inhibition of human MGL activity using [3H]2-oleoylglycerol substrate at 10 nM measured upto 1 hr by high dilution reversibility assay; outline: as §1
# [8] = target: T5, Aldehyde dehydrogenase, mitochondrial (Rattus norvegicus, UniProt P11884); assay: Inhibition of recombinant rat ALDH activity in liver mitochondria
# T5 sequence (P11884 whole entry): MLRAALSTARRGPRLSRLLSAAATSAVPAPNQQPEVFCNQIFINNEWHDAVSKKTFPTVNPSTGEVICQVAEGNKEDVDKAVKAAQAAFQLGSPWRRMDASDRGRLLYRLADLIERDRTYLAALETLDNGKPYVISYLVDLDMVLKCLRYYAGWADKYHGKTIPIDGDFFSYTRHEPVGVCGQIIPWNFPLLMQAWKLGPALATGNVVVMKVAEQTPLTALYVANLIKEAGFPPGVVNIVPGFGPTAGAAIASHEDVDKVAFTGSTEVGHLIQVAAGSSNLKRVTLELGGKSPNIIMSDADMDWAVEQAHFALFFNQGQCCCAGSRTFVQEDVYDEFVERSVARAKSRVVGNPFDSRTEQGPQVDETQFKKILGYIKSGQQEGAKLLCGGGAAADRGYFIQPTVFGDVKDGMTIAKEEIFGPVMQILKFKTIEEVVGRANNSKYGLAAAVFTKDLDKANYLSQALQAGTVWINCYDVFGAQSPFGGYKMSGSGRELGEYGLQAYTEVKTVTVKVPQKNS
# Monoglyceride lipase [9] = target: Monoglyceride lipase (Homo sapiens, UniProt Q99685, C242A); assay: Inhibition of human MGL C242A mutant using [3H]2-oleoylglycerol substrate
# Monoglyceride lipase [10] = target: Monoglyceride lipase (Homo sapiens, UniProt Q99685, C208A); assay: Inhibition of human MGL C208A mutant using [3H]2-oleoylglycerol substrate
# [11] = target: T3, Monoglyceride lipase (Homo sapiens); assay: Inhibition of human MGL activity using [3H]2-oleoylglycerol substrate at 10 uM by liquid scintillation counting
# Outline: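 Single-point screen on recombinant human MGL at 10 μM, with a parallel screen at 100 μM.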
# Homo sapiens = organism: Homo sapiens; assay: Selectivity ratio for human MGL activity to human recombinant FAAH
# Monoglyceride lipase (Homo sapiens, UniProt Q99685, C242A), sequence (Q99685 whole entry C242A): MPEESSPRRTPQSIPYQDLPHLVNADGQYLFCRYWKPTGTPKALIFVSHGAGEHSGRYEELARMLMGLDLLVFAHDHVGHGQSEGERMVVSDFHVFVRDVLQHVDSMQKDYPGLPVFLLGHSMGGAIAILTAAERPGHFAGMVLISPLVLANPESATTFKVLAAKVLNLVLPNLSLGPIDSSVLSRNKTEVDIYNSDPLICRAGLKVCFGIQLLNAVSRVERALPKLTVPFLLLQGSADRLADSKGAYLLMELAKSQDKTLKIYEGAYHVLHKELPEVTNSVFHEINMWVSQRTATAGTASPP
# Monoglyceride lipase (Homo sapiens, UniProt Q99685, C208A), sequence (Q99685 whole entry C208A): as the sequence (Q99685 whole entry C242A) above, with C208A, A242C counted along it
smiles,measurement,setting,value
CN1CCN(C(=S)SSC(=S)N2CCN(C)CC2)CC1,IC50,Monoglyceride lipase [1],0.11 µM
same,Activity,[2],inactive
same,Activity,[3],Active
same,Activity,[4],Active
same,Activity,[5],Active
same,IC50,[6],200 µM
same,Activity,[7],Active
same,IC50,[8],15.8 µM
same,IC50,Monoglyceride lipase [9],0.302 µM
same,IC50,Monoglyceride lipase [10],8.32 µM
same,inhibition,[11],> 50%
CCN(CC)C(=S)SSC(=S)N(CC)CC,IC50,Monoglyceride lipase [1],1.26 µM
same,IC50,[6],363 µM
same,inhibition,[11],> 50%
C1CN(SSN2CCOCC2)CCO1 [DITHIODIMORPHOLINE],IC50,Monoglyceride lipase [1],11.2 µM
same,IC50,[6],> 1000 µM
same,inhibition,[11],> 50%
CCCCCCCCCCCCCCCCN(CC)C(=S)SSC(=S)N(CC)CCCCCCCCCCCCCC,IC50,Monoglyceride lipase [1],10.5 µM
same,IC50,[6],> 1000 µM
same,inhibition,[11],> 50%
S=C(SSC(=S)N1CCCCC1)N1CCCCC1 [BIS(PIPERIDINYLTHIOCARBONYL)DISULFIDE],IC50,Monoglyceride lipase [1],0.316 µM
same,IC50,[6],> 1000 µM
same,inhibition,[11],> 50%
CCN(CC)C(=S)CSC(=S)N(CC)CC [(DIETHYLTHIOCARBAMOYL)METHYLENE DIETHYLCARBAMODITHIOATE],IC50,Monoglyceride lipase [1],19.1 µM
same,IC50,[6],> 1000 µM
same,inhibition,[11],> 50%
CN(C)C(=O)n1nnnc1Cc1ccc(-c2ccccc2)cc1,IC50,Monoglyceride lipase [1],0.055 µM
CC1CCCC(C)N1C(=S)SSC(=S)N1C(C)CCCC1C (centres undefined),IC50,Monoglyceride lipase [1],0.479 µM
same,IC50,[6],> 1000 µM
same,inhibition,[11],> 50%
CN(C)C(=S)SC(=S)N1CCOCC1,IC50,Monoglyceride lipase [1],6.46 µM
same,IC50,[6],> 1000 µM
same,inhibition,[11],> 50%
COc1nn(-c2ccc(NC(=O)OCc3ccccc3)c(C)c2)c(=O)o1,IC50,Monoglyceride lipase [1],0.0204 µM
same,Selectivity ratio,Homo sapiens,3
same,IC50,[6],0.0776 µM
O=C(CSC(=S)N1CCOCC1)N1CCOCC1,IC50,Monoglyceride lipase [1],219 µM
same,IC50,[6],> 1000 µM
same,inhibition,[11],> 50%
S=C(CSC(=S)N1CCOCC1)N1CCOCC1,IC50,Monoglyceride lipase [1],15.5 µM
same,IC50,[6],> 1000 µM
same,inhibition,[11],> 50%
S=C(SSC(=S)N1CCCC1)N1CCCC1 [BIS(PYRROLIDINYLTHIOCARBONYL)DISULFIDE],IC50,Monoglyceride lipase [1],0.912 µM
same,IC50,[6],> 1000 µM
same,inhibition,[11],> 50%
CCN(CC)C(=S)SC [METHYLDIETHYL CARBAMODITHIOATE],IC50,Monoglyceride lipase [1],> 1000 µM
same,IC50,[6],> 1000 µM
S=C(SSC(=S)N1CCN(C2CCCCC2)CC1)N1CCN(C2CCCCC2)CC1,IC50,Monoglyceride lipase [1],0.166 µM
same,IC50,[6],> 1000 µM
same,inhibition,[11],> 50%
S=C(SCSC(=S)N1CCOCC1)N1CCOCC1,IC50,Monoglyceride lipase [1],102 µM
same,IC50,[6],> 1000 µM
same,inhibition,[11],> 50%
CCN(Cc1ccccc1)C(=S)SSC(=S)N(CC)Cc1ccccc1,IC50,Monoglyceride lipase [1],4.07 µM
same,IC50,[6],> 1000 µM
same,inhibition,[11],> 50%
CCCCC/C=C\C/C=C\C/C=C\C/C=C\CCCC(=O)C(F)(F)F [ARACHIDONYL TRIFLUOROMETHYLKETONE],IC50,Monoglyceride lipase [1],6.46 µM
same,Selectivity ratio,Homo sapiens,0.002
same,IC50,[6],0.0123 µM
C1CCN(SSN2CCCCC2)CC1,IC50,Monoglyceride lipase [1],9.55 µM
same,IC50,[6],> 1000 µM
same,inhibition,[11],> 50%
CC1CCN(C(=S)SSC(=S)N2CCC(C)CC2)CC1,IC50,Monoglyceride lipase [1],0.269 µM
same,IC50,[6],> 1000 µM
same,inhibition,[11],> 50%
CCN(CC)C(=O)CSC(=S)N(CC)CC [(DIETHYLCARBAMOYL)METHYLENE DIETHYLCARBAMODITHIOATE],IC50,Monoglyceride lipase [1],631 µM
same,IC50,[6],> 1000 µM
same,inhibition,[11],> 50%
S=C(SSC(=S)N(Cc1ccccc1)Cc1ccccc1)N(Cc1ccccc1)Cc1ccccc1 [BIS(DIBENZYLAMINETHIOCARBONYL)DISULFIDE],IC50,Monoglyceride lipase [1],9.55 µM
same,IC50,[6],> 1000 µM
same,inhibition,[11],> 50%
S=C(SSC(=S)N1CCSCC1)N1CCSCC1,IC50,Monoglyceride lipase [1],0.316 µM
same,IC50,[6],25.1 µM
same,inhibition,[11],> 50%
CCCCC/C=C\C/C=C\C/C=C\C/C=C\CCCCN1C(=O)CCC1=O,IC50,Monoglyceride lipase [1],1.12 µM
same,Selectivity ratio,Homo sapiens,1.95
same,IC50,[6],2.19 µM
S=C(SSC(=S)N1CCC(Cc2ccccc2)CC1)N1CCC(Cc2ccccc2)CC1,IC50,Monoglyceride lipase [1],6.92 µM
same,IC50,[6],> 1000 µM
same,inhibition,[11],> 50%
S=C(SSC(=S)N1CCCCCC1)N1CCCCCC1,IC50,Monoglyceride lipase [1],0.813 µM
same,IC50,[6],> 1000 µM
same,inhibition,[11],> 50%
CN(C(=S)SSC(=S)N(C)c1ccccc1)c1ccccc1,IC50,Monoglyceride lipase [1],0.741 µM
same,IC50,[6],33.9 µM
same,inhibition,[11],> 50%
CN(Cc1ccccc1)C(=S)SSC(=S)N(C)Cc1ccccc1,IC50,Monoglyceride lipase [1],0.437 µM
same,IC50,[6],> 1000 µM
same,inhibition,[11],> 50%
S=C(SSC(=S)N1CCOCC1)N1CCOCC1,IC50,Monoglyceride lipase [1],0.219 µM
same,IC50,[6],79.4 µM
same,inhibition,[11],> 50%
S=C(SSC(=S)N1CCN(Cc2ccccc2)CC1)N1CCN(Cc2ccccc2)CC1,IC50,Monoglyceride lipase [1],5.01 µM
same,IC50,[6],170 µM
same,inhibition,[11],> 50%
O=C(Nc1cccc(-c2ccccc2)c1)OC1CCCCC1,IC50,Monoglyceride lipase [1],10 µM
same,Selectivity ratio,Homo sapiens,0.57
same,IC50,[6],5.75 µM
CCN(CC)C(=S)SCSC(=S)N(CC)CC,IC50,Monoglyceride lipase [1],20.9 µM
same,IC50,[6],> 1000 µM
same,inhibition,[11],> 50%
CN(C(=S)SSC(=S)N(C)C1CCCCC1)C1CCCCC1,IC50,Monoglyceride lipase [1],0.141 µM
same,IC50,[6],4.79 µM
same,inhibition,[11],> 50%
S=C(SSC(=S)N1CCc2ccccc2C1)N1CCc2ccccc2C1,IC50,Monoglyceride lipase [1],0.347 µM
same,IC50,[6],> 1000 µM
same,inhibition,[11],> 50%
S=C(SSC(=S)N1CCN(c2ccccc2)CC1)N1CCN(c2ccccc2)CC1,IC50,Monoglyceride lipase [1],0.49 µM
same,IC50,[6],135 µM
same,inhibition,[11],> 50%
CN(C)C(=S)SC(=S)N(C)C [BIS(DIMETHYLAMINETHIOCARBONYL)MONOSULFIDE],IC50,Monoglyceride lipase [1],12.3 µM
same,IC50,[6],> 1000 µM
same,inhibition,[11],> 50%
CN(C)C(=S)SSC(=S)N(C)C [THIRAM],IC50,Monoglyceride lipase [1],0.977 µM
same,Selectivity ratio,Homo sapiens,45
same,IC50,[6],44.7 µM
same,inhibition,[11],> 50%
S=C(SSC(=S)N1CCCc2ccccc21)N1CCCc2ccccc21,IC50,Monoglyceride lipase [1],0.741 µM
same,IC50,[6],> 1000 µM
same,inhibition,[11],> 50%
CCN(CC)SSN(CC)CC,IC50,Monoglyceride lipase [1],7.94 µM
same,IC50,[6],> 1000 µM
same,inhibition,[11],> 50%
CSC(=S)N1CCOCC1,IC50,Monoglyceride lipase [1],> 1000 µM
same,IC50,[6],> 1000 µM
same,inhibition,[11],> 50%
CN1CCN(C(=S)SCSC(=S)N2CCN(C)CC2)CC1,IC50,Monoglyceride lipase [1],95.5 µM
same,IC50,[6],> 1000 µM
same,inhibition,[11],> 50%
